Results gathered from unrelated publications.
Protocols differ between the studies behind these lines.
Sample: plasma

| SMILES | species | route | dose | notes | Tmax [min] |
| --- | --- | --- | --- | --- | --- |
| C[C@H]1[C@@H](O)O[C@@H]2O[C@@]3(C)CC[C@H]4[C@H](C)CC[C@@H]1[C@@]24OO3 | Sprague-Dawley rat | oral | 10 mg/kg | – | 27 |
| O=c1cc(-c2ccc(O)c(O)c2)oc2cc(O)cc(O)c12 | male Sprague-Dawley rat | oral | 30 mg/kg | – | 30 |
| N#C[C@@]12C[C@@H]1[C@@H](n1cnc3c(N[C@@H](C4CCC4)C4CC4)nc(I)nc31)[C@H](O)[C@@H]2O | male Wistar rat | oral | 3 mg/kg | – | 120 |
| CN1Cc2c(N)cccc2C(=O)N1C1CCC(=O)NC1=O (centres unmarked) | male Sprague-Dawley rat | oral | 3 mg/kg | – | ~18 |
| Cc1c(C(=O)O)ccc2c3n(nc12)[C@@H]1[C@H](C3)N(CC2CC2)[C@@]2(C(=O)Nc3cc(Cl)ccc32)[C@H]1c1cccc(Cl)c1F | male rat | oral | 2 mg/kg | – | 78 |
| Nc1ccc(/C=C/C(=O)NCc2cc3cc(-c4ccc(C(=O)N5CCC(F)(F)CC5)cc4)cc(-c4ccc(F)cc4)c3o2)cn1 | rat | oral | 3 mg/kg | – | 240 |
| CC(=Nc1ccc(N=Cc2cnccn2)cc1)N(C)C | male Sprague-Dawley rat | oral | 200 mg/kg | single dose | ≤ 5 |
| CC(=O)CC(=O)C1CC(C)C(=O)C1=O (centres unmarked) | male Sprague-Dawley rat | intravenous | 20 mg/kg | – | 6.6 |
| O=C(C=Cc1ccccc1)Nc1cc(-c2ccnc(N3CCC(O)CC3)c2)ccn1 | female Sprague-Dawley rat | oral | 50 mg/kg | – | 30 |
| CC1(CN)CCN(c2cnc3c(Sc4ccncc4Cl)n[nH]c3n2)CC1 | male Sprague-Dawley rat | oral | 10 mg/kg | – | 4.98 |
| O=C1CC[C@H](N2Cc3cc(N4CCN(CC5CCN(c6ccc([C@@H]7c8ccc(O)cc8CC[C@@H]7c7ccccc7)cc6)CC5)CC4)ccc3C2=O)C(=O)N1 | male Sprague-Dawley rat | oral | 20 mg/kg | fasted | 200 |
